Data as given in ChEMBL document CHEMBL5724801, “EUbOPEN Chemogenomics Library - Multiplex” (2024).
Where “and” joins values, the source holds several entries; their conditions need not be identical. Equal entries are not always repeated.

Test system: Fibroblast
Assay: Multiplex assay against human fibroblast
Format: toxicity, cell-based
In short: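 Compound was added to live cells that had been stained at seeding with Hoechst33342, BioTracker Green Microtubule Cytoskeleton Dye, MitoTracker Red and Annexin V Alexa Fluor 680, and imaging followed on a CQ1 microscope at 37°C and 5% CO2. CellPathfinder machine-learning gating divided cells into Hoechst high-intensity objects or normal cells, normal cells into healthy, pyknosed or fragmented nuclei, and pyknosed cells into mitotic or apoptotic. Tubulin, mitochondrial-mass and membrane-permeability phenotypes are per cents of healthy-nucleus cells.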

[1] = 12 h, 1 µM, compound concentration 1 uM
[2] = 12 h, 10 µM, compound concentration 10 uM
[3] = 24 h, 1 µM, compound concentration 1 uM
[4] = 24 h, 10 µM, compound concentration 10 uM
[5] = 48 h, 1 µM, compound concentration 1 uM
[6] = 48 h, 10 µM, compound concentration 10 uM

## O=C(NCCN1CCC(n2c(=O)[nH]c3cc(Cl)ccc32)CC1)c1ccc(F)cc1 [HALOPEMIDE]
[1]
  Population Apoptotic (%): 32% and 44%
  Population Fragmented Nuclei (%): 11% and 27%
  Population Healthy Nuclei (%): 62% and 43%
  Population Hoechst High Intensity Objects (%): 0% and 7%
  Population Membrane Permeable-Phenotype (%): 1% and 10%
  Population Mitochondria Different-Phenotype (%): 10% and 0%
  Population Mitotic Cells (%): 67% and 56%
  Population Normal (%): 99% and 92%
  Population Pyknosed Nuclei (%): 26% and 29%
  Population Tubulin-Different-Phenotype (%): 29% and 56%
  Total Cell Count: 120 and 92
[2]
  Population Apoptotic (%): 55% and 31%
  Population Fragmented Nuclei (%): 15% and 24%
  Population Healthy Nuclei (%): 54% and 34%
  Population Hoechst High Intensity Objects (%): 3% and 4%
  Population Membrane Permeable-Phenotype (%): 0% and 6%
  Population Mitochondria Different-Phenotype (%): 17% and 14%
  Population Mitotic Cells (%): 44% and 68%
  Population Normal (%): 96% and 95%
  Population Pyknosed Nuclei (%): 30% and 41%
  Population Tubulin-Different-Phenotype (%): 77% and 87%
  Total Cell Count: 204 and 148
[3]
  Population Apoptotic (%): 58% and 37%
  Population Fragmented Nuclei (%): 16% and 32%
  Population Healthy Nuclei (%): 69% and 41%
  Population Hoechst High Intensity Objects (%): 3% and 10%
  Population Membrane Permeable-Phenotype (%): 1% and 5%
  Population Mitochondria Different-Phenotype (%): 9% and 8%
  Population Mitotic Cells (%): 41% and 62%
  Population Normal (%): 96% and 90%
  Population Pyknosed Nuclei (%): 13% and 26%
  Population Tubulin-Different-Phenotype (%): 38% and 59%
  Total Cell Count: 128 and 100
[4]
  Population Apoptotic (%): 67% and 41%
  Population Fragmented Nuclei (%): 23% and 26%
  Population Healthy Nuclei (%): 51% and 38%
  Population Hoechst High Intensity Objects (%): 5% and 6%
  Population Membrane Permeable-Phenotype (%): 0% and 12%
  Population Mitochondria Different-Phenotype (%): 28% and 32%
  Population Mitotic Cells (%): 32% and 58%
  Population Normal (%): 95% and 93%
  Population Pyknosed Nuclei (%): 24% and 35%
  Population Tubulin-Different-Phenotype (%): 78% and 94%
  Total Cell Count: 220 and 140
[5]
  Population Apoptotic (%): 52% and 35%
  Population Fragmented Nuclei (%): 14% and 38%
  Population Healthy Nuclei (%): 68% and 43%
  Population Hoechst High Intensity Objects (%): 3% and 4%
  Population Membrane Permeable-Phenotype (%): 4% and 14%
  Population Mitochondria Different-Phenotype (%): 7% and 4%
  Population Mitotic Cells (%): 47% and 64%
  Population Normal (%): 96% and 95%
  Population Pyknosed Nuclei (%): 17%
  Population Tubulin-Different-Phenotype (%): 36% and 63%
  Total Cell Count: 128 and 99
[6]
  Population Apoptotic (%): 80% and 48%
  Population Fragmented Nuclei (%): 32% and 35%
  Population Healthy Nuclei (%): 50% and 45%
  Population Hoechst High Intensity Objects (%): 10% and 5%
  Population Membrane Permeable-Phenotype (%): 0% and 10%
  Population Mitochondria Different-Phenotype (%): 35% and 15%
  Population Mitotic Cells (%): 19% and 52%
  Population Normal (%): 89% and 94%
  Population Pyknosed Nuclei (%): 17% and 19%
  Population Tubulin-Different-Phenotype (%): 77% and 96%
  Total Cell Count: 229 and 136

## COc1c(Nc2ccc(S(C)(=O)=O)nc2C)ncnc1OC1CCN(C(=O)OC(C)C)CC1 [ADP-597]
[1]
  Population Apoptotic (%): 57% and 42%
  Population Fragmented Nuclei (%): 14% and 27%
  Population Healthy Nuclei (%): 71% and 40%
  Population Hoechst High Intensity Objects (%): 3% and 4%
  Population Membrane Permeable-Phenotype (%): 0% and 2%
  Population Mitochondria Different-Phenotype (%): 10% and 7%
  Population Mitotic Cells (%): 42% and 57%
  Population Normal (%): 96% and 95%
  Population Pyknosed Nuclei (%): 14% and 33%
  Population Tubulin-Different-Phenotype (%): 34% and 27%
  Total Cell Count: 133 and 105
[2]
  Population Apoptotic (%): 44% and 39%
  Population Fragmented Nuclei (%): 21% and 43%
  Population Healthy Nuclei (%): 58% and 27%
  Population Hoechst High Intensity Objects (%): 2%
  Population Membrane Permeable-Phenotype (%): 0% and 11%
  Population Mitochondria Different-Phenotype (%): 15% and 14%
  Population Mitotic Cells (%): 56% and 60%
  Population Normal (%): 97% and 98%
  Population Pyknosed Nuclei (%): 20% and 28%
  Population Tubulin-Different-Phenotype (%): 54% and 77%
  Total Cell Count: 127 and 100
[3]
  Population Apoptotic (%): 47% and 37%
  Population Fragmented Nuclei (%): 17% and 25%
  Population Healthy Nuclei (%): 67% and 50%
  Population Hoechst High Intensity Objects (%): 4% and 10%
  Population Membrane Permeable-Phenotype (%): 0% and 10%
  Population Mitochondria Different-Phenotype (%): 1% and 2%
  Population Mitotic Cells (%): 52% and 62%
  Population Normal (%): 95% and 89%
  Population Pyknosed Nuclei (%): 15% and 24%
  Population Tubulin-Different-Phenotype (%): 27% and 48%
  Total Cell Count: 146 and 109
[4]
  Population Apoptotic (%): 52% and 27%
  Population Fragmented Nuclei (%): 20% and 49%
  Population Healthy Nuclei (%): 60% and 31%
  Population Hoechst High Intensity Objects (%): 5% and 6%
  Population Membrane Permeable-Phenotype (%): 0% and 10%
  Population Mitochondria Different-Phenotype (%): 5% and 3%
  Population Mitotic Cells (%): 47% and 72%
  Population Normal (%): 94% and 93%
  Population Pyknosed Nuclei (%): 18% and 19%
  Population Tubulin-Different-Phenotype (%): 41% and 75%
  Total Cell Count: 131 and 99
[5]
  Population Apoptotic (%): 64% and 42%
  Population Fragmented Nuclei (%): 25% and 28%
  Population Healthy Nuclei (%): 63% and 51%
  Population Hoechst High Intensity Objects (%): 2% and 9%
  Population Membrane Permeable-Phenotype (%): 0% and 2%
  Population Mitochondria Different-Phenotype (%): 4% and 0%
  Population Mitotic Cells (%): 35% and 57%
  Population Normal (%): 97% and 90%
  Population Pyknosed Nuclei (%): 11% and 20%
  Population Tubulin-Different-Phenotype (%): 30% and 59%
  Total Cell Count: 152 and 102
[6]
  Population Apoptotic (%): 73% and 75%
  Population Fragmented Nuclei (%): 29% and 56%
  Population Healthy Nuclei (%): 58% and 36%
  Population Hoechst High Intensity Objects (%): 8% and 2%
  Population Membrane Permeable-Phenotype (%): 0% and 2%
  Population Mitochondria Different-Phenotype (%): 20% and 18%
  Population Mitotic Cells (%): 26% and 25%
  Population Normal (%): 91% and 97%
  Population Pyknosed Nuclei (%): 12% and 7%
  Population Tubulin-Different-Phenotype (%): 57% and 84%
  Total Cell Count: 131 and 108
